From ChEMBL document CHEMBL1126560, “Endothelin-1 analogues substituted at both position 18 and 19: highly potent endothelin antagonists with no selectivity for either receptor subtype ETA or ETB” (J Med Chem, 1993)

Assays:
[1] = molecular target: T1, Endothelin-1 receptor (Sus scrofa) (UniProt Q29010); assay: Tested for the ETA receptor agonist activity by measuring maximum vasoconstriction in porcine coronary artery; format: functional, tissue-based
T1 sequence (whole entry): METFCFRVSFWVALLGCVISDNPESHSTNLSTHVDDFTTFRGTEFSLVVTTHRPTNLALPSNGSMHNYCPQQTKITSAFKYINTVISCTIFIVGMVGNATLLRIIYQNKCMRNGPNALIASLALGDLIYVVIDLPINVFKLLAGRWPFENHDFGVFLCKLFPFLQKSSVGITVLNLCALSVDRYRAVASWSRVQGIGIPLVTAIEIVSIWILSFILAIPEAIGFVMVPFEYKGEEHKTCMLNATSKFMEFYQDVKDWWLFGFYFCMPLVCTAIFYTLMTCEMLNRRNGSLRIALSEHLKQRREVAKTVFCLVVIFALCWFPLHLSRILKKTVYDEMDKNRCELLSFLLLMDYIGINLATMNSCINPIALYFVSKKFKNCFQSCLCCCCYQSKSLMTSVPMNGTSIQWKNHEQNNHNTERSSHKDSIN
Method in brief: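 Porcine right coronary artery, endothelium-denuded helical strips in Krebs-Henseleit, 37 °C, isometric tension. Compound applied cumulatively, up to 1 μM. Maximal contraction expressed as % of 60 mM KCl-induced tension; n in parentheses.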

[2] = molecular target: Endothelin receptor, ET-A/ET-B (Homo sapiens) (UniProt P24530+P25101); assay: (§1) Antagonism of sarafotoxin S6c-induced vasoconstriction in rabbit pulmonary artery at both ETA and ETB receptors; format: functional; settings: Oryctolagus cuniculus; target entry is the homologue from another species
Method in brief: (§2)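 Rabbit pulmonary artery, endothelium-denuded 5-mm rings in Krebs-Henseleit, 95% O2-5% CO2, 37 °C, isometric tension. Compound added 15 min before cumulative sarafotoxin S6c. Tension normalized to 60 mM KCl response. Antagonism given as pA2 (van Rossum) or pD2' value; n in parentheses.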

Endothelin-1 receptor [3] = molecular target: T2, Endothelin-1 receptor (Sus scrofa, UniProt Q29010); assay: ETA receptor antagonist activity was measured by inhibition of ET-1 induced vasoconstriction in isolated porcine coronary artery; format: functional, tissue-based; settings: read-out: pA2 (converted)
T2 sequence (Q29010 whole entry): T1 sequence (whole entry)
Method in brief: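 Porcine right coronary artery, endothelium-denuded 2 × 5-mm helical strips in Krebs-Henseleit, 95% O2-5% CO2, 37 °C, isometric tension. Compound added 15 min before cumulative ET-1. Tension normalized to 60 mM KCl. pA2 by van Rossum's method; n in parentheses.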

Endothelin-1 receptor [4] = molecular target: T2, Endothelin-1 receptor; assay: Tested for the competitive binding versus [125I]- ET-1 determined in porcine cardiac ventricular membrane for Endothelin A receptor
Method in brief: (§3)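 Membranes (porcine cardiac ventricle at 12 μg/mL for ETA; bovine cerebrum at 150 μg/mL for ETB) in pH 7.2 Tris/EGTA/Mg acetate/0.1% BSA buffer with protease inhibitors. Incubated with 100 pM [125I]ET-1 and varied compound for 1 h at 25 °C, then filtered and counted by gamma counter. IC50 given as mean ± SEM of ≥3 determinations.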

[5] = molecular target: T3, Endothelin receptor type B (Bos taurus, UniProt P28088); assay: Tested for the competitive binding versus [125I]- ET-1 determined in bovine cerebrum membrane for Endothelin B receptor; format: cell membranes; method in brief: as §3
T3 sequence (P28088 whole entry): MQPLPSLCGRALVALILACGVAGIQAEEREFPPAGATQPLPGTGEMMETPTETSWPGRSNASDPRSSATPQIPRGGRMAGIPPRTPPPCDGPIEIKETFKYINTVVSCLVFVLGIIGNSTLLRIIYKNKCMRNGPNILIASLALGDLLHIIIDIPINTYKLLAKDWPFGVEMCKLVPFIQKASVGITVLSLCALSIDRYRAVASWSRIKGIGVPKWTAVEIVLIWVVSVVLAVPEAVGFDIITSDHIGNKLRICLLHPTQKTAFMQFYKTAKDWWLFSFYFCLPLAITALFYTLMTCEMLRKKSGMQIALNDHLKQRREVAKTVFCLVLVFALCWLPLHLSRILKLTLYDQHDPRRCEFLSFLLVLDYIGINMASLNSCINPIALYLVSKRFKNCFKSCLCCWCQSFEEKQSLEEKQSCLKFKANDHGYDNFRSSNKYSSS

[6] = molecular target: T4, Endothelin receptor, ET-A/ET-B (Homo sapiens, UniProt P24530+P25101); assay: as §1; format: functional, Oryctolagus cuniculus; settings: target entry is the homologue from another species; method in brief: as §2
T4 sequence (P24530 whole entry): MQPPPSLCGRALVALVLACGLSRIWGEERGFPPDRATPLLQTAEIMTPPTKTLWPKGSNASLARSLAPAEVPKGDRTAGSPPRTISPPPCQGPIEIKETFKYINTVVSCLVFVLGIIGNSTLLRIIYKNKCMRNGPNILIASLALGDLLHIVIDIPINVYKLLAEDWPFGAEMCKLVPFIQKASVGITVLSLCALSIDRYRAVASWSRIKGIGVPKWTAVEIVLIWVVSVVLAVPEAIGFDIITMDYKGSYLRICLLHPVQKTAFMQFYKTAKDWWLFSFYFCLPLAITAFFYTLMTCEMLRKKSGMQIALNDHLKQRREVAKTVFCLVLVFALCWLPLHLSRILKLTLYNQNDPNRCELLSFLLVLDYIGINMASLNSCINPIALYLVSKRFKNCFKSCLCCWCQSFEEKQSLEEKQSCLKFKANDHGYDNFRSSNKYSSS
T4 sequence (P25101 whole entry): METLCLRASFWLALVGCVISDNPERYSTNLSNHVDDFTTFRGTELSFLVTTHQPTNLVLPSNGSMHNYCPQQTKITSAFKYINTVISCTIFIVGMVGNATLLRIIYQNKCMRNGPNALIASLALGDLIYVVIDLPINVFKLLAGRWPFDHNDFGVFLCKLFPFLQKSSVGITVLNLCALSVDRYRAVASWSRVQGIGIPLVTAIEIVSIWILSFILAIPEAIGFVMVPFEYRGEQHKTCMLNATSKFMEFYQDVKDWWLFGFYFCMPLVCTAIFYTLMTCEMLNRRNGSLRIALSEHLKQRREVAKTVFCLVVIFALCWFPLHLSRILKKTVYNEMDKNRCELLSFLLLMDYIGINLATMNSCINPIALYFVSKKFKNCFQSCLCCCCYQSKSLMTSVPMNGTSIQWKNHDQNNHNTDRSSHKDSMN

SMILES	Max vasoconstriction [1]	pD2 [2]	Kb (Endothelin-1 receptor [3]) [nM]	IC50 (Endothelin-1 receptor [4]) [nM]	IC50 [5] [nM]	pA2 [6]
CC[C@H](C)[C@H](NC(=O)[C@H](CC(C)C)NC(=O)[C@@H](NC(=O)[C@H](CC(C)C)NC(=O)[C@H](Cc1c[nH]cn1)NC(=O)[C@@H]1CSSC[C@@H](N)C(=O)N[C@@H](CO)C(=O)N[C@@H]2CSSC[C@@H](NC(=O)[C@H](CCC(=O)O)NC(=O)[C@@H](CCCCN)NC(=O)[C@H](CC(=O)O)NC(=O)[C@@H](CCSC)NC(=O)[C@H](CC(C)C)NC(=O)[C@@H](CO)NC(=O)[C@H](CO)NC2=O)C(=O)N[C@@H](C(C)C)C(=O)N[C@H](Cc2ccc(O)cc2)C(=O)N[C@@H](Cc2ccccc2)C(=O)N1)[C@H](C)O)C(=O)N[C@@H](Cc1c[nH]c2ccccc12)C(=O)O	4	8.7	–	–	–	–
CC[C@H](C)[C@H](NC(=O)[C@H](CC(C)(C)C)NC(=O)[C@@H](NC(=O)[C@H](CC(C)C)NC(=O)[C@H](Cc1c[nH]cn1)NC(=O)[C@@H]1CSSC[C@H](N)C(=O)N[C@@H](CO)C(=O)N[C@H]2CSSC[C@H](NC(=O)[C@H](CCC(=O)O)NC(=O)[C@H](CCCCN)NC(=O)[C@H](CC(=O)O)NC(=O)[C@H](CCSC)NC(=O)[C@H](CC(C)C)NC(=O)[C@H](CO)NC(=O)[C@H](CO)NC2=O)C(=O)N[C@@H](C(C)C)C(=O)N[C@@H](Cc2ccc(O)cc2)C(=O)N[C@@H](Cc2ccccc2)C(=O)N1)[C@@H](C)O)C(=O)N[C@@H](Cc1c[nH]c2ccccc12)C(=O)O	–	–	39.8	0.7	0.25	8.4
